# High-throughput results as filed in PubChem.
# TRPC4 block: inhibitors of mouse TRPC4 channel; B-score at 10 µM; 300,000 tested, 0.39% active; HEK293 TRPC4beta/mu-opioid, DAMGO-evoked Fluo4 calcium flux; hits give low values; AID 2247;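 active = B-score over 3 SD under the library average, no early fluorescence shift, positive overall ratio signal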
#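 System: stable TRPC4beta/mu-opioid receptor HEK293 cells; Dosing: single-point compound dosing; Measured by: Fluo4 Ca2+ flux fluorescence; Read-out basis: per-well B score of integrated baseline-normalized Fluo4 ratio.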
# TRPC6 act: activators of mouse TRPC6 channel; Q61143; HEK293-TRPC6 membrane potential dye fluorescence; hits give high values; B-score at 10 µM; 310,000 tested, 0.13% active;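 active = B-score of the integrated fluorescence ratio above library mean plus 3 SD, and starting fluorescence ratio within library mean plus 5 SD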;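 also: higher score means more depolarization so channel activation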
# TRPC4 PAM: allosterically enhances the mouse TRPC4 cation channel | Q9QUQ5 | HEK293 TRPC4beta/mu-opioid, DAMGO EC20, Fluo-4 Ca2+ flux; hits give high values | B-score at 10 µM | 310,000 tested, 0.42% active;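 active = B-score of calcium response area above 5 SD of library B-scores, with initial fluorescence ratio within 5 SD of library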;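 also: B-score of integrated fluorescence ratio over time as area under calcium response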
# TRPC4 agonist: TRPC4 (mouse) channel activation; HEK293 TRPC4beta/mu-opioid, Fluo4 calcium fluorescence; hits give high values; Q9QUQ5; B-score at 10 µM; 310,000 tested, 0.49% active;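 active = B-score above 5 SD of library B-scores, and initial fluorescence ratio not above library mean plus 5 SD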;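 also: positive B-score marks a calcium rise read as TRPC4 activation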
#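 Assay system: HEK293 stable line with TRPC4beta plus mu-opioid receptor; schedule: 45 min room-temperature Fluo4 loading, 110 s read; technique: kinetic Fluo4 calcium fluorescence; evaluation: integrated baseline-normalised fluorescence ratio, converted to per-well B score; controls: buffer (low) and maximal DAMGO (high)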
# TRPC6 inhibitor: inhibitors of mouse TRPC6 channel | Q61143 | HEK293-TRPC6, membrane potential dye, ACh-evoked depolarization; hits give low values | B-score at 10 µM | AID 2553 | 310,000 tested, 1.1% active;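 active = B-score under library mean minus 3 SD, initial fluorescence not abnormally high, positive integrated signal ratio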;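 also: B-score derived from integrated fluorescence ratio over the kinetic read; more negative B-score means stronger inhibition of depolarization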
# An asterisk follows results filed as active; i = inactive. Most compounds without a hit are left out; they make up all but 2.3% or so of the library.
SMILES,TRPC4 block,TRPC6 act,TRPC4 PAM,TRPC4 agonist,TRPC6 inhibitor
COc1ccccc1C1CCN(C(=O)c2cnn(-c3ccccc3)c2C)CC1,i,i,i,i,i
CSCCC(NS(=O)(=O)c1ccc2c(c1)c(=O)n(C)c(=O)n2C)C(=O)NC1CCN(Cc2ccccc2)CC1 (stereo not drawn),i,i,i,90*,i
Nc1ncc(Br)cc1S(=O)(=O)Nc1cc(C(F)(F)F)cc(C(F)(F)F)c1,i,i,i,46*,i
O=C1CCC([N+](=O)[O-])C(c2ccccc2Cl)N1 (stereo not drawn),i,i,i,i,i
Fc1cc2[nH]c(=S)[nH]c2c(Br)c1N1CCSCC1,i,i,i,i,i
COc1ccccc1NC(=O)CNc1ccc(F)c(Cl)c1,i,i,i,i,i
O=C(CN(Cc1ccccc1)S(=O)(=O)c1ccc(F)cc1)NCc1ccccn1,i,i,i,i,i
COC(=O)c1[nH]c2ccccc2c1NC(=O)CN1CC(C)OC(C)C1 (stereo not drawn),i,i,i,i,i
c1ccc(CN2CCC(Nc3nc(-c4ccccc4)nc4ccccc34)CC2)cc1,i,i,i,i,-6.58*
Clc1ccc(OCc2nn3c(C4CCCCC4)nnc3s2)cc1,i,i,13*,i,i
Cc1nnc2sc(-c3csc4c3CCCC4)nn12,-6*,i,i,i,i
CCCN(CCO)CCCc1ccccc1,i,i,11*,i,i
CCN1CCN(C(=O)c2cc3c(s2)-c2ccccc2S(=O)(=O)C3)CC1,i,i,i,i,i
O=C(C1COc2ccccc2O1)N1CCN(c2ccccc2Cl)CC1 (stereo not drawn),i,i,i,i,i
CCCNCc1cc(Br)ccc1OCC(=O)NCCc1ccccc1,-6*,i,i,i,i
CCN(CC)CCn1c2c(c(SCC(=O)Nc3cccc4ccccc34)nc1=O)CCCC2,i,i,i,i,i
Cc1ccc(CNC(=O)C2CCCN(Cc3cnn(-c4ccccc4)c3-n3cccc3)C2)cc1 (stereo not drawn),i,i,i,95*,i
O=C1/C(=C/c2ccc([N+](=O)[O-])cc2)C=C(c2ccccc2)N1c1ccc(O)cc1,i,i,i,i,-5.2*
CCc1ccc2nc(N=C(N)N)nc(C)c2c1,-8*,i,i,i,i
COc1ccc(CCN(Cc2cccs2)S(=O)(=O)c2ccc(C(=O)O)cc2)cc1OC,i,i,i,i,i
COCC(C)(C)COS(N)(=O)=O,i,i,i,i,i
Brc1ccccc1CN1CCN(Cc2c[nH]c3ccccc23)CC1,-6*,i,i,i,i
CCS(=O)(=O)N1CCN(c2ccc([N+](=O)[O-])c(NC(C)c3ccccc3)c2)CC1 (stereo not drawn),i,i,i,i,i
CSc1cccc(NC(=S)NC(=O)c2cccnc2)c1,i,i,i,i,i
Cc1cc(NS(=O)(=O)c2ccc(NC(=O)Cc3ccccc3)cc2)nc(C)n1,i,i,i,i,i
SMILES,TRPC4 block,TRPC6 act,TRPC4 PAM,TRPC4 agonist,TRPC6 inhibitor
Cc1ccccc1-n1c(SCC(=O)O)nc2sc3c(c2c1=O)CCCC3,i,i,i,i,i
Cc1csc(NC(=O)C(NC(=O)c2ccccc2F)C(C)C)n1 (stereo not drawn),i,i,i,i,i
Cc1cc(C)nc(/N=C(\N)Nc2ccccc2-c2ccccc2)n1,-6*,i,i,i,i
CCCN(CCC(=O)Nc1cc(OC)cc(OC)c1)CC1CC1,i,i,i,162*,i
Cc1ccc(C(C)(C)C)cc1S(=O)(=O)Nc1nc2ccccc2nc1Cl,-6*,i,i,i,i
COc1ccc(NS(=O)(=O)c2cccc(C(=O)NC3CCC(O)CC3)c2)cc1 (stereo not drawn),i,i,i,i,i
CC(=O)NN1C(=O)/C(=C\c2ccccc2)SC1=S,i,i,i,i,i
